# Experimental data pooled from the literature.
# Protocols differ between the studies behind these lines.
SMILES,species,medium,route,dose,setting,half-life
O=C(NCCN1CCCC1)c1cc(-c2ccc(CN3CCOCC3)cc2)nc2ccc(F)cc12,male beagle dog,blood,intravenous,1 mg/kg,,13 h
CCn1c(=O)c(-c2cc(NC(=O)Nc3ccccc3)c(F)cc2Br)cc2cnc(NC)cc21,beagle dog,plasma,oral,5 mg/kg,single dose,6.96 h
CC[C@@H]1CN(C(=O)NCC(F)(F)F)C[C@@H]1c1cnc2cnc3[nH]ccc3n12,beagle dog,plasma,oral,1 mg/kg,single dose,11.6 h
Oc1c(-n2ccnn2)cnn1-c1cc(N2CCOCC2)ncn1,female dog,plasma,intravenous,3 mg/kg,,2.7 h
COc1cc2c3c(n(CCCN4CCOCC4)c(=O)c2cc1OC)-c1cc2c(cc1C3=O)OCO2,female beagle dog,plasma,intravenous,100 mg/m²,infusion,14 h
C=CC(=O)Nc1cc(Nc2nccc(Nc3cc(Cl)c(F)cc3C(C)(C)O)n2)c(OC)cc1N1CC[C@@H](N(C)C)C1,beagle dog,plasma,intravenous,1 mg/kg,,13.9 h
Cc1nnc2sc(C(=O)NCc3ccc(-c4cccnc4F)cc3)c(N)c2c1C,dog,plasma,intravenous,,,1 h
Cc1cnc(N2CC3(CCOCC3)C2)c(C(=O)Nc2ccc(C(=O)N3CCc4cc(C(=O)Nc5c(C)cccc5F)sc4-c4ccccc43)cc2)c1,dog,plasma,intravenous,0.1 mg/kg,single dose,2.4 h
